# Laboratory results as given in ChEMBL document CHEMBL1151475, “Thiopurine drugs azathioprine and 6-mercaptopurine inhibit Mycobacterium paratuberculosis growth in vitro” (2008).
# Columns and labels:
# Enterococcus faecalis [1] = assay: Antituberculosis activity against Enterococcus faecalis ATCC 29212 isolated from human urine assessed as minimum drug level required for inhibition by MGIT 960 susceptibility test; format: functional
# [2] = tested on: Mycobacterium avium subsp. paratuberculosis; assay: Antituberculosis activity against Mycobacterium paratuberculosis UCF-5 isolated from Crohn's disease patient assessed as minimum drug level required for inhibition by MGIT 960 susceptibility test; format: functional
# Summary of the method: (§1)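 10^5 to 10^6 CFU from single-cell suspensions inoculated in duplicate into MGIT ParaTB medium with supplement and egg yolk. Drugs were at final 0.5–64.0 μg/ml, with 128.0 μg/ml added for some strains. Tubes were incubated at 37°C in MGIT 960. Inhibition is the lowest concentration giving a time to detection longer than a drug-free 1:100 inoculum control. Killing is no positive signal through 56 days.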
# Escherichia coli = assay: Antituberculosis activity against Escherichia coli ATCC 25922 clinical isolate assessed as minimum drug level required for killing after 56 days by MGIT 960 susceptibility test; format: functional
# Mycobacterium avium [3] = assay: Antituberculosis activity against Mycobacterium avium JTC48627 isolated from bison fecal sample assessed as minimum drug level required for killing within 15 days by MGIT 960 susceptibility test; format: functional, Feces
# [4] = tested on: Mycobacterium avium subsp. paratuberculosis; assay: Antituberculosis activity against Mycobacterium paratuberculosis B213 isolated from bovine assessed as minimum drug level required for inhibition by MGIT 960 susceptibility test; format: functional; summary of the method: as §1
# [5] = tested on: Mycobacterium avium subsp. paratuberculosis; assay: Antituberculosis activity against Mycobacterium paratuberculosis UCF-7 isolated from Crohn's disease patient assessed as colony counts at 4 ug after 12 days by MGIT 960 susceptibility test; format: functional
# Mycobacterium avium [6] = assay: Antituberculosis activity against Mycobacterium avium JTC981 isolated from bongo fecal sample assessed as minimum drug level required for inhibition by MGIT 960 susceptibility test; format: functional, Feces; summary of the method: as §1
# [7] = tested on: Mycolicibacterium smegmatis; assay: Antituberculosis activity against Mycobacterium smegmatis ATCC 14468 assessed as minimum drug level required for inhibition by MGIT 960 susceptibility test; format: functional
# Summary of the method: (§2)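 MGIT ParaTB tubes were supplemented with egg yolk and inoculated in duplicate with 10^5 to 10^6 CFU from single-cell suspensions. Thiopurines were dissolved in 0.05 M NaOH in 10 mM PBS and tested at final 0.5 to 64.0 μg/ml, with 128.0 μg/ml added for some strains. Tubes ran at 37°C in the MGIT 960. The value is the lowest concentration giving a time-to-detection longer than a drug-free 1:100 inoculum control.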
# Mycobacterium avium [8] = assay: Antituberculosis activity against Mycobacterium avium JTC981 isolated from bongo fecal sample assessed as minimum drug level required for killing within 15 days by MGIT 960 susceptibility test; format: functional, Feces
# Mycobacterium avium [9] = assay: Antituberculosis activity against Mycobacterium avium WSLH1544 isolated from water assessed as minimum drug level required for killing within 15 days by MGIT 960 susceptibility test; format: functional
# [10] = tested on: Mycobacterium avium subsp. paratuberculosis; assay: Antituberculosis activity against Mycobacterium paratuberculosis B244 isolated from bovine assessed as minimum drug level required for inhibition by MGIT 960 susceptibility test; format: functional; summary of the method: as §1
# [11] = tested on: Mycobacterium avium subsp. paratuberculosis; assay: Antituberculosis activity against Mycobacterium paratuberculosis UCF-4 isolated from Crohn's disease patient assessed as minimum drug level required for inhibition by MGIT 960 susceptibility test; format: functional; summary of the method: as §1
# [12] = tested on: Mycobacterium avium subsp. paratuberculosis; assay: Antituberculosis activity against Mycobacterium paratuberculosis UCF-7 isolated from Crohn's disease patient assessed as minimum drug level required for inhibition by MGIT 960 susceptibility test; format: functional; summary of the method: as §1
# Mycobacterium avium [13] = assay: Antituberculosis activity against Mycobacterium avium WSLH1544 isolated from water assessed as minimum drug level required for inhibition by MGIT 960 susceptibility test; format: functional; summary of the method: as §1
# [14] = tested on: Mycobacterium avium subsp. paratuberculosis; assay: Antituberculosis activity against Mycobacterium paratuberculosis ATCC 19698 isolated from bovine assessed as lowest drug level producing inhibition at 10^6 CFU of inoculum by MGIT 960 susceptibility test; format: functional
# Summary of the method: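 M. paratuberculosis ATCC 19698 at 10^6 CFU per MGIT ParaTB tube in duplicate, drugs at final 1.0–64.0 μg/ml, 37°C in MGIT 960. Inhibition is the lowest concentration whose time to detection exceeds the 1:100 diluted-inoculum solvent control. No detectable growth means the tube never signals positive through 56 days.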
# [15] = tested on: Mycobacterium avium subsp. paratuberculosis; assay: Antituberculosis activity against Mycobacterium paratuberculosis UCF-7 isolated from Crohn's disease patient assessed as minimum drug level required for killing after 56 days by MGIT 960 susceptibility test; format: functional; summary of the method: as §1
# Mycobacterium avium [16] = assay: Antituberculosis activity against Mycobacterium avium ATCC 25291 isolated from chicken assessed as minimum drug level required for inhibition by MGIT 960 susceptibility test; format: functional; summary of the method: as §1
# Mycobacterium avium [17] = assay: Antituberculosis activity against Mycobacterium avium ATCC 25291 isolated from chicken assessed as minimum drug level required for killing within 15 days by MGIT 960 susceptibility test; format: functional
# Mycolicibacterium phlei [18] = assay: Antituberculosis activity against Mycobacterium phlei ATCC 11758 assessed as minimum drug level required for inhibition by MGIT 960 susceptibility test; format: functional; summary of the method: as §2
# Mycolicibacterium phlei [19] = assay: Antituberculosis activity against Mycobacterium phlei ATCC 11758 assessed as minimum drug level required for killing after 56 days by MGIT 960 susceptibility test; format: functional
# Summary of the method: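 Duplicate MGIT ParaTB tubes with egg yolk and supplement received 10^5 to 10^6 CFU and thiopurine (in 0.05 M NaOH/10 mM PBS) at final 0.5 to 64.0 μg/ml, plus 128.0 μg/ml for some strains. Tubes were incubated at 37°C in the MGIT 960. The value is the minimum concentration whose tubes never signalled positive by 56 days.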
# Mycobacterium avium [20] = assay: Antituberculosis activity against Mycobacterium avium JTC48627 isolated from bison fecal sample assessed as minimum drug level required for inhibition by MGIT 960 susceptibility test; format: functional, Feces; summary of the method: as §1
# [21] = tested on: Mycobacterium avium subsp. paratuberculosis; assay: Antituberculosis activity against Mycobacterium paratuberculosis UCF-8 isolated from Crohn's disease patient assessed as minimum drug level required for inhibition by MGIT 960 susceptibility test; format: functional; summary of the method: as §1
# Enterococcus faecalis [22] = assay: Antituberculosis activity against Enterococcus faecalis ATCC 29212 isolated from human urine assessed as minimum drug level required for killing after 56 days by MGIT 960 susceptibility test; format: functional
# [23] = tested on: Mycobacterium avium subsp. paratuberculosis; assay: Antituberculosis activity against Mycobacterium paratuberculosis UCF-8 isolated from Crohn's disease patient assessed as minimum drug level required for killing after 56 days by MGIT 960 susceptibility test; format: functional; summary of the method: as §1
# Mycobacterium avium [24] = assay: Antituberculosis activity against Mycobacterium avium EPA3 isolated from water assessed as minimum drug level required for killing within 15 days by MGIT 960 susceptibility test; format: functional
# Mycobacterium avium [25] = assay: Antituberculosis activity against Mycobacterium avium 104 isolated from AIDS patient assessed as minimum drug level required for inhibition by MGIT 960 susceptibility test; format: functional; summary of the method: as §1
# [26] = tested on: Mycobacterium avium subsp. paratuberculosis; assay: Antituberculosis activity against Mycobacterium paratuberculosis JTC303 isolated from bovine assessed as minimum drug level required for killing after 56 days by MGIT 960 susceptibility test; format: functional; summary of the method: as §1
# Mycobacterium avium [27] = assay: Antituberculosis activity against Mycobacterium avium ATCC 35712 isolated from chicken assessed as minimum drug level required for inhibition by MGIT 960 susceptibility test; format: functional; summary of the method: as §1
# [28] = tested on: Mycobacterium avium subsp. paratuberculosis; assay: Antituberculosis activity against Mycobacterium paratuberculosis ATCC 19698 isolated from bovine assessed as lowest drug level producing inhibition at 10^6 CFU of inoculum by agar counting method; format: functional
# Summary of the method: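 ATCC 19698 at 10^6 CFU was exposed to drug (1.0–64.0 μg/ml) in MGIT ParaTB medium at 37°C. Aliquots taken at 3 and 5 days were centrifuged, resuspended in PBS and declumped with glass beads. Serial dilutions were plated in quadruplicate on 7H10/OADC/mycobactin J and counted after 8 weeks. Inhibition is the lowest concentration giving a 2 log10 (99%) CFU reduction.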
compound,measurement,setting,value
Sc1ncnc2nc[nH]c12 [MERCAPTOPURINE ANHYDROUS],Activity,Enterococcus faecalis [1],>128 µg/mL
same,Activity,[2],1 µg/mL
same,Activity,Escherichia coli,>128 µg/mL
same,Activity,Mycobacterium avium [3],>64 µg/mL
same,Activity,[4],4 µg/mL
same,log10CFU/ml,[5],3.19
same,Activity,Mycobacterium avium [6],>64 µg/mL
same,Activity,[7],>128 µg/mL
same,Activity,Mycobacterium avium [8],>64 µg/mL
same,Activity,Mycobacterium avium [9],>64 µg/mL
same,Activity,[10],4 µg/mL
same,Activity,[11],2 µg/mL
same,Activity,[12],<1 µg/mL
same,Activity,Mycobacterium avium [13],8 µg/mL
same,Activity,[14],1 µg/mL
same,Activity,[15],8 µg/mL
same,Activity,Mycobacterium avium [16],>64 µg/mL
same,Activity,Mycobacterium avium [17],>64 µg/mL
same,Activity,Mycolicibacterium phlei [18],1 µg/mL
same,Activity,Mycolicibacterium phlei [19],16 µg/mL
same,Activity,Mycobacterium avium [20],32 µg/mL
same,Activity,[21],<1 µg/mL
same,Activity,Enterococcus faecalis [22],>128 µg/mL
same,Activity,[23],16 µg/mL
same,Activity,Mycobacterium avium [24],>64 µg/mL
same,Activity,Mycobacterium avium [25],>64 µg/mL
same,Activity,[26],32 µg/mL
same,Activity,Mycobacterium avium [27],>64 µg/mL
same,Activity,[28],1 µg/mL
